In brackets after ≈: the same amount, converted by molar mass.
What was measured:
Enterococcus faecalis = assay: Antibacterial activity against Enterococcus faecalis ATCC 29212 after 24 hrs by NCCLS method; format: functional; conditions: ATCC 29212, 24 h
Summary of the method: (§1)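 Agar dilution on Mueller Hinton agar. Overnight cultures on soybean casein digest agar at 37 °C were adjusted to 0.5 McFarland, then diluted 10-fold to 1.2 × 10^7 CFU/mL. 10 µL of each culture was spotted, incubated at 35 °C for 24 h. MIC taken as the lowest concentration preventing growth. Triplicates.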

Escherichia coli [1] = assay: Antibacterial activity against Escherichia coli ATCC 25922 after 24 hrs by NCCLS method; format: functional; conditions: ATCC 25922, 24 h; summary of the method: as §1
[2] = test system: Staphylococcus epidermidis; assay: Antibacterial activity against Staphylococcus epidermidis ATCC 0155 after 24 hrs by NCCLS method; format: functional; conditions: ATCC 0155, 24 h; summary of the method: as §1
Escherichia coli [3] = assay: Antibacterial activity against Escherichia coli ATCC 10536 after 24 hrs by NCCLS method; format: functional; conditions: ATCC 10536, 24 h; summary of the method: as §1
Candida albicans = assay: Antifungal activity against Candida albicans ATCC 10231 after 24 to 72 hrs by NCCLS method; format: functional
Summary of the method: (§2)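 Yeasts were grown overnight on Sabouraud dextrose agar at 35 °C and adjusted in saline to 0.5 McFarland (1.0–5.0 × 10^6 cells/mL). This stock was diluted 1:100 then 1:20 to 5.0 × 10^2–2.5 × 10^3 cells/mL. Tubes were incubated at 35 °C for 48 h in ambient air. MIC taken as the lowest concentration preventing growth. Triplicates.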

Proteus mirabilis = assay: Antibacterial activity against Proteus mirabilis ATCC 27853 after 24 hrs by NCCLS method; format: functional; summary of the method: as §1
Staphylococcus aureus = assay: Antibacterial activity against Staphylococcus aureus ATCC 25923 after 24 hrs by NCCLS method; format: functional; conditions: ATCC 25923, 24 h; summary of the method: as §1
Pichia kudriavzevii = assay: Antifungal activity against Candida krusei IFO 1664 after 24 to 72 hrs by NCCLS method; format: functional; summary of the method: as §2
Clavispora lusitaniae = assay: Antifungal activity against Candida lusitaniae ATCC 42720 after 24 to 72 hrs by NCCLS method; format: functional; summary of the method: as §2
Klebsiella pneumoniae = assay: Antibacterial activity against Klebsiella pneumoniae ATCC 10031 after 24 hrs by NCCLS method; format: functional; conditions: ATCC 10031, 24 h; summary of the method: as §1
Candida tropicalis = assay: Antifungal activity against Candida tropicalis IFO 10241 after 24 to 72 hrs by NCCLS method; format: functional; summary of the method: as §2
Bacillus subtilis = assay: Antibacterial activity against Bacillus subtilis ATCC 6633 after 24 hrs by NCCLS method; format: functional; conditions: ATCC 6633, 24 h; summary of the method: as §1
Micrococcus luteus = assay: Antibacterial activity against Micrococcus luteus ATCC 10240 after 24 hrs by NCCLS method; format: functional; conditions: ATCC 10240, 24 h; summary of the method: as §1
[4] = Chemical stability in PBS buffer at pH 7.4 assessed as compound remaining after 16 hrs by HPLC; format: physicochemical; conditions: read-out: Stability
Summary of the method: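 Compound at 200 µM in 1% DMSO / 50 mM PBS, pH 7.4, incubated at 37 °C without cells; pH was checked before and after. Samples went onto a C-18 HPLC column (35/65 CH3CN/H2O, 1 mL/min, column at 37 °C). Percent remaining was taken from peak integration against an internal standard at 254 nm.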

[5] = Drug uptake assessed as incorporation into egg phosphatidylcholine liposome by HPLC; format: ADME; conditions: artificial membrane
Summary of the method: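 Egg PC liposomes were diluted 10-fold in PBS, untrapped glucose was removed by centrifugation, and lipid was adjusted to 1 mg/mL. Compound in ethanol was added to final 50 µM with 10% ethanol. Percent incorporated into bilayers was derived from HPLC peak integration of compound left in solution.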

Compound | MIC (Enterococcus faecalis) [µg/mL] | MIC (Escherichia coli [1]) [µg/mL] | MIC [2] [µg/mL] | MIC (Escherichia coli [3]) [µg/mL] | MIC (Candida albicans) [µg/mL] | MIC (Proteus mirabilis) [µg/mL] | MIC (Staphylococcus aureus) [µg/mL] | MIC (Pichia kudriavzevii) [µg/mL] | MIC (Clavispora lusitaniae) [µg/mL] | MIC (Klebsiella pneumoniae) [µg/mL] | MIC (Candida tropicalis) [µg/mL] | MIC (Bacillus subtilis) [µg/mL] | MIC (Micrococcus luteus) [µg/mL] | remaining at 16 h [4] [%] | Drug uptake [5]
CCCCCCCCCCCCO[C@H]1Cc2c(O)cc(O)cc2O[C@@H]1c1ccc(O)c(O)c1 | – | – | – | – | – | – | – | – | – | – | – | – | – | – | 100%
CCCCCCCCCCCCCCO[C@H]1Cc2c(O)cc(O)cc2O[C@@H]1c1ccc(O)c(O)c1 | – | – | – | – | – | – | – | – | – | – | – | – | – | – | 100%
CCCCCCCCCCCCCCCCO[C@H]1Cc2c(O)cc(O)cc2O[C@@H]1c1ccc(O)c(O)c1 | – | – | – | – | – | – | – | – | – | – | – | – | – | – | 100%
Oc1cc(O)c2c(c1)O[C@H](c1ccc(O)c(O)c1)[C@H](O)C2 [(-)-EPICATECHIN] | > 128 | > 128 | > 128 | > 128 | > 128 | > 128 | > 128 | > 128 | > 128 | > 128 | > 128 | > 128 | > 128 | – | –
C[C@@H]1[C@H](O)[C@@H](C)/C=C/C=C/C=C/C=C/C=C/C=C/C=C/[C@H](O[C@@H]2O[C@H](C)[C@@H](O)[C@H](N)[C@@H]2O)C[C@@H]2O[C@](O)(C[C@@H](O)C[C@@H](O)[C@H](O)CC[C@@H](O)C[C@@H](O)CC(=O)O[C@H]1C)C[C@H](O)[C@H]2C(=O)O [AMPHOTERICIN B] | – | – | – | – | 0.25 (≈ 0.271 µM) | – | – | 0.5 (≈ 0.541 µM) | 0.5 (≈ 0.541 µM) | – | 0.5 (≈ 0.541 µM) | – | – | – | –
Oc1cc(O)c2c(c1)O[C@H](c1ccc(O)c(O)c1)[C@@H](O)C2 [CIANIDANOL] | > 128 | > 128 | > 128 | > 128 | > 128 | > 128 | > 128 | > 128 | > 128 | > 128 | > 128 | > 128 | > 128 | – | –
O=C(O)c1cn(C2CC2)c2cc(N3CCNCC3)c(F)cc2c1=O [CIPROFLOXACIN] | 0.5 (≈ 1.51 µM) | – | 0.25 (≈ 0.754 µM) | – | – | 0.125 (≈ 0.377 µM) | 0.25 (≈ 0.754 µM) | – | – | < 0.06 | – | < 0.06 | < 0.06 | – | –
Oc1cc(O)c2c(c1)O[C@H](c1cc(O)c(O)c(O)c1)[C@H](O)C2 [EPIGALLOCATECHIN] | > 128 | > 128 | > 128 | > 128 | > 128 | > 128 | > 128 | > 128 | > 128 | > 128 | > 128 | > 128 | > 128 | – | –
O=C(O[C@@H]1Cc2c(O)cc(O)cc2O[C@@H]1c1cc(O)c(O)c(O)c1)c1cc(O)c(O)c(O)c1 [EPIGALOCATECHIN GALLATE] | > 128 | > 128 | 128 (≈ 279 µM) | > 128 | > 128 | > 128 | > 128 | > 128 | > 128 | > 128 | > 128 | > 128 | 32 (≈ 69.8 µM) | 15 | Not Active
NC[C@H]1O[C@H](O[C@H]2[C@H](O)[C@@H](O[C@H]3O[C@H](CO)[C@@H](O)[C@H](N)[C@H]3O)[C@H](N)C[C@@H]2N)[C@H](O)[C@@H](O)[C@@H]1O.O=S(=O)(O)O [KANAMYCIN SULFATE] | 32 | 8 | 4 | 8 | – | 32 | 16 | – | – | 64 | – | 2 | 8 | – | –

Next, values leading:

MIC (Enterococcus faecalis) [µg/mL] | MIC (Escherichia coli [1]) [µg/mL] | MIC [2] [µg/mL] | MIC (Escherichia coli [3]) [µg/mL] | MIC (Candida albicans) [µg/mL] | MIC (Proteus mirabilis) [µg/mL] | MIC (Staphylococcus aureus) [µg/mL] | MIC (Pichia kudriavzevii) [µg/mL] | MIC (Clavispora lusitaniae) [µg/mL] | MIC (Klebsiella pneumoniae) [µg/mL] | MIC (Candida tropicalis) [µg/mL] | MIC (Bacillus subtilis) [µg/mL] | MIC (Micrococcus luteus) [µg/mL] | remaining at 16 h [4] [%] | Drug uptake [5] | Compound
64 (≈ 193 µM) | > 128 | 64 (≈ 193 µM) | > 128 | > 128 | > 128 | 64 (≈ 193 µM) | > 128 | > 128 | > 128 | > 128 | 128 (≈ 385 µM) | 32 (≈ 96.3 µM) | – | – | CCCO[C@H]1Cc2c(O)cc(O)cc2O[C@@H]1c1ccc(O)c(O)c1
– | – | – | – | – | – | – | – | – | – | – | – | – | 75 | – | CCCCCCCCCC(=O)O[C@H]1Cc2c(O)cc(O)cc2O[C@@H]1c1ccc(O)c(O)c1
– | – | – | – | – | – | – | – | – | – | – | – | – | > 90 | 100% | CCCCCCCCCCO[C@H]1Cc2c(O)cc(O)cc2O[C@@H]1c1ccc(O)c(O)c1
64 (≈ 136 µM) | > 128 | 32 (≈ 68 µM) | 64 (≈ 136 µM) | 64 (≈ 136 µM) | – | 32 (≈ 68 µM) | 128 (≈ 272 µM) | 64 (≈ 136 µM) | 128 (≈ 272 µM) | 128 (≈ 272 µM) | 32 (≈ 68 µM) | 16 (≈ 34 µM) | – | – | COc1cc(CO[C@H]2Cc3c(O)cc(O)cc3O[C@@H]2c2ccc(O)c(O)c2)cc(OC)c1OC
– | – | – | – | – | – | – | – | – | – | – | – | – | – | 100% | CCCCCCO[C@H]1Cc2c(O)cc(O)cc2O[C@@H]1c1ccc(O)c(O)c1
– | – | – | – | – | – | – | – | – | – | – | – | – | – | 100% | CCCCCCCCO[C@H]1Cc2c(O)cc(O)cc2O[C@@H]1c1ccc(O)c(O)c1
32 (≈ 84.1 µM) | > 128 | 64 (≈ 168 µM) | > 128 | > 128 | 128 (≈ 336 µM) | 64 (≈ 168 µM) | > 128 | > 128 | 128 (≈ 336 µM) | > 128 | 64 (≈ 168 µM) | 32 (≈ 84.1 µM) | – | – | Oc1cc(O)c2c(c1)O[C@H](c1ccc(O)c(O)c1)[C@@H](OCc1ccccc1)C2
> 128 | > 128 | > 128 | > 128 | > 128 | > 128 | > 128 | > 128 | > 128 | > 128 | > 128 | > 128 | > 128 | – | – | O=C(O[C@@H]1Cc2c(O)cc(O)cc2O[C@@H]1c1ccc(O)c(O)c1)c1cc(O)c(O)c(O)c1 [EPICATECHIN GALLATE]
– | – | – | – | 0.06 (≈ 0.085 µM) | – | – | 0.25 (≈ 0.354 µM) | 0.125 (≈ 0.177 µM) | – | 0.06 (≈ 0.085 µM) | – | – | – | – | CCC(C)n1ncn(-c2ccc(N3CCN(c4ccc(OCC5COC(Cn6cncn6)(c6ccc(Cl)cc6Cl)O5)cc4)CC3)cc2)c1=O (configuration not stated) [ITRACONAZOLE]
